For test [1], the system named is Cunninghamella bertholletiae. Briefly: Antifungal activity against Cunninghamella bertholletiae UTHSC 05-2275 after 24 hrs by broth microdilution method. It is filed as functional. The settings on record: UTHSC 05-2275, 24 h. An outline of the steps: (§1)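 CLSI broth microdilution for filamentous fungi. Isolates were stored at −80°C and subcultured on potato dextrose agar at 35°C. MICs were read after 24 h. […] The QC strain was Paecilomyces variotii ATCC 36257.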

Test [2] has as its system Cunninghamella bertholletiae. Kind of test: Antifungal activity against Cunninghamella bertholletiae FMR-9598 after 24 hrs by broth microdilution method. The settings on record: FMR-9598, 24 h. Type of test: functional. The method, boiled down: as §1
Test [3] has as its system Cunninghamella bertholletiae. Briefly: Antifungal activity against Cunninghamella bertholletiae UTHSC 04-2581 after 24 hrs by broth microdilution method. It is filed as functional. The settings on record: UTHSC 04-2581, 24 h. The method, boiled down:
as §1

For test [4], the system named is Cunninghamella bertholletiae. Kind of test: Antifungal activity against Cunninghamella bertholletiae UTHSC 03-2241 after 24 hrs by broth microdilution method. It is filed as functional. The settings on record: UTHSC 03-2241, 24 h. The method, boiled down: as §1
For test [5], the system named is Cunninghamella bertholletiae. Briefly: Antifungal activity against Cunninghamella bertholletiae UTHSC 06-1945 after 24 hrs by broth microdilution method. Type of test: functional. The settings on record: UTHSC 06-1945, 24 h. The method, boiled down:
as §1

Test [6] in a line: Antifungal activity against Cunninghamella echinulata UTHSC 03-3725 after 24 hrs by broth microdilution method. It is filed as functional. An outline of the steps:
as §1

The nature of test [7]: Antifungal activity against Cunninghamella echinulata FMR 10974 after 24 hrs by broth microdilution method. Type of test: functional. The method, boiled down: as §1
Test [8] in a line: Antifungal activity against Cunninghamella echinulata FMR 10973 after 24 hrs by broth microdilution method. Type of test: functional. An outline of the steps:
as §1

Test [9] can be described thus: Antifungal activity against Cunninghamella echinulata UTHSC 01-2298 after 24 hrs by broth microdilution method. Type of test: functional. The method, boiled down:
as §1

In test [10] the test system is Cunninghamella bertholletiae. Briefly: Antifungal activity against Cunninghamella bertholletiae UTHSC 05-2275 infected in neutropenic OF1 mouse assessed as decreased fungal load in kidney at 50 mg/kg, po bid administered 1 day post infection measured after 4 to 5 days relative to untreated control. It is filed as functional, organism-based. Also on record: dose 50 mg/kg. An outline of the steps: (§2)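 Neutropenic male OF1 mice (cyclophosphamide 200 mg/kg i.p. + 5-fluorouracil 150 mg/kg i.v., day −1) were infected i.v. with 1 × 10⁴ CFU. Ten mice per group were treated from day 1 and killed by CO₂ on day 5, or on day 4 if moribund. Half of each brain, lung and kidney was homogenized in 1 ml saline. Ten-fold dilutions were plated on PDA for 24 h at 35°C and counted as log₁₀ CFU/g.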

In test [11] the test system is Cunninghamella bertholletiae. Kind of test: Antifungal activity against Cunninghamella bertholletiae UTHSC 05-2275 infected in neutropenic OF1 mouse assessed as increase in mouse survival rate at 50 mg/kg, po bid administered 1 day after infection for 7 days relative to untreated control. Also on record: dose 50 mg/kg. Type of test: functional, organism-based. The method, boiled down: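 Male OF1 mice (~30 g) were made neutropenic with cyclophosphamide 200 mg/kg i.p. plus 5-fluorouracil 150 mg/kg i.v. 1 day before challenge. Challenge was 1 × 10⁴ CFU sporangiospores in 0.2 ml saline via the lateral tail vein. Mice got ceftazidime 5 mg/day s.c. on days 1–7. Dosing started 24 h post-challenge for 7 days. There were 10 mice/group, observed daily for 20 days. Kaplan-Meier analysis with log-rank test.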

Test [12] relates to Cunninghamella bertholletiae. Kind of test: Antifungal activity against Cunninghamella bertholletiae UTHSC 05-2275 infected in diabetic OF1 mouse assessed as increase in mouse survival rate at 25 mg/kg, po bid administered 1 day after infection for 7 days relative to untreated control. It is filed as functional, organism-based. Also noted: dose 25 mg/kg. An outline of the steps: (§3)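 Male OF1 mice were made diabetic with streptozocin 210 mg/kg i.p. Diabetes was confirmed by blood glucose >250 mg/dl at day 10. Challenge was 1 × 10⁵ CFU in 0.2 ml saline i.v. (tail vein), with ceftazidime 5 mg/day s.c. on days 1–7. Treatment began 1 day after challenge for 7 days. There were 10 mice/group, checked daily for 20 days. Kaplan-Meier analysis with log-rank comparison.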

For test [13], the system named is Cunninghamella bertholletiae. Briefly: Antifungal activity against Cunninghamella bertholletiae UTHSC 05-2275 infected in diabetic OF1 mouse assessed as increase in mouse survival rate at 50 mg/kg, po bid administered 1 day after infection for 7 days relative to untreated control. Also noted: dose 50 mg/kg. Type of test: functional, organism-based. The method, boiled down: as §3

Test [14] has as its system Cunninghamella bertholletiae. Kind of test: Antifungal activity against Cunninghamella bertholletiae UTSCH 05-2275 infected in diabetic OF1 mouse assessed as decreased fungal load in lung at 50 mg/kg, po bid administered 1 day post infection measured after 4 to 5 days relative to untreated control. It is filed as functional, organism-based. Also on record: dose 50 mg/kg. An outline of the steps: (§4)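 Diabetic OF1 mice (streptozocin 210 mg/kg i.p.; glucose >250 mg/dl) were infected i.v. with 1 × 10⁵ CFU, with ceftazidime cover. Ten per group were treated from day 1 and killed day 5, or day 4 if moribund. Half-organ homogenates (brain, lung, kidney) in 1 ml saline were serially diluted 10-fold on PDA, incubated 24 h at 35°C, and reported as log₁₀ CFU/g tissue.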

Test [15] has as its system Cunninghamella bertholletiae. Briefly: Antifungal activity against Cunninghamella bertholletiae UTSCH 05-2275 infected in diabetic OF1 mouse assessed as decreased fungal load in kidney at 50 mg/kg, po bid administered 1 day post infection measured after 4 to 5 days relative to untreated control. It is filed as functional, organism-based. Also noted: dose 50 mg/kg. An outline of the steps: as §4

Test [16] deals with Cunninghamella bertholletiae. Kind of test: Antifungal activity against Cunninghamella bertholletiae UTHSC 05-2275 infected in neutropenic OF1 mouse assessed as decreased fungal load in lung at 25 mg/kg, po bid administered 1 day post infection measured after 4 to 5 days relative to untreated control. Type of test: functional, organism-based. Also noted: dose 25 mg/kg. The method, boiled down: as §2

Test [17] deals with Cunninghamella bertholletiae. Kind of test: Antifungal activity against Cunninghamella bertholletiae UTHSC 05-2275 infected in neutropenic OF1 mouse assessed as decreased fungal load in kidney at 25 mg/kg, po bid administered 1 day post infection measured after 4 to 5 days relative to untreated control. It is filed as functional, organism-based. Also noted: dose 25 mg/kg. An outline of the steps: as §2

In test [18] the test system is Cunninghamella bertholletiae. Kind of test: Antifungal activity against Cunninghamella bertholletiae UTHSC 05-2275 infected in neutropenic OF1 mouse assessed as decreased fungal load in lung at 50 mg/kg, po bid administered 1 day post infection measured after 4 to 5 days relative to untreated control. Also on record: dose 50 mg/kg. It is filed as functional, organism-based. The method, boiled down: as §2

The test system of test [19] is Cunninghamella bertholletiae. Kind of test: Antifungal activity against Cunninghamella bertholletiae UTHSC 05-2275 infected in neutropenic OF1 mouse assessed as increase in mouse survival rate at 25 mg/kg, po bid administered 1 day after infection for 7 days relative to untreated control.

≈ marks a conversion by molar mass, not a printed value. Calls of active or inactive are those of the source. The rule behind the calls is not given here. Some results are limits rather than exact numbers.

As for `CC[C@H](C)C[C@H](C)CCCCCCCCC(=O)N[C@H]1C[C@@H](O)[C@@H](NCCN)NC(=O)[C@@H]2[C@@H](O)CCN2C(=O)[C@H]([C@H](O)CCN)NC(=O)[C@H]([C@H](O)[C@@H](O)c2ccc(O)cc2)NC(=O)[C@@H]2C[C@@H](O)CN2C(=O)[C@H]([C@@H](C)O)NC1=O` [CASPOFUNGIN], the MIC in [1], in [2], in [3], in test [4], in [5] and in [6] was above 16 µg/mL each time. For the same compound, the MIC in test [7], in test [8] and in test [9] was above 16 µg/mL each time.

As for `CCC(C)n1ncn(-c2ccc(N3CCN(c4ccc(OCC5COC(Cn6cncn6)(c6ccc(Cl)cc6Cl)O5)cc4)CC3)cc2)c1=O` (stereo not given) [ITRACONAZOLE], the result in test [10], in [12], in [15], in test [17] and in [19] was inactive. Also, the outcome in test [11], in test [13], in test [14], in test [16] and in test [18] was Active. The MIC worked out at 2 µg/mL (≈ 2.83 µM) in test [1]; 8 µg/mL (≈ 11.3 µM) in [2]; 1 µg/mL (≈ 1.42 µM) in [3]; 1 µg/mL (≈ 1.42 µM) in [4]; 2 µg/mL (≈ 2.83 µM) in test [5]; 2 µg/mL (≈ 2.83 µM) in test [6]. The MIC in test [7], in [8] and in [9] was above 16 µg/mL each time.

With `C[C@@H](c1nc(-c2ccc(C#N)cc2)cs1)[C@](O)(Cn1cncn1)c1ccc(F)cc1F` [RAVUCONAZOLE], the MIC in test [1], in [2], in [3], in test [4], in test [5] and in test [6] was above 16 µg/mL each time. The MIC in [7], in test [8] and in test [9] was above 16 µg/mL throughout.

In the case of `CN(C/C=C/C#CC(C)(C)C)Cc1cccc2ccccc12` [TERBINAFINE], the MIC in test [1] came to 0.06 µg/mL (≈ 0.206 µM); in test [2], 0.06 µg/mL (≈ 0.206 µM); in [3], 0.03 µg/mL (≈ 0.103 µM); in test [4] it was 0.03 µg/mL (≈ 0.103 µM); in [5], 0.03 µg/mL (≈ 0.103 µM); in [6], 0.03 µg/mL (≈ 0.103 µM). The MIC in test [7], in test [8] and in [9] was 0.06 µg/mL (≈ 0.206 µM) throughout.

For `C[C@@H](c1ncncc1F)[C@](O)(Cn1cncn1)c1ccc(F)cc1F` [VORICONAZOLE], the MIC in test [1] was 16 µg/mL (≈ 45.8 µM); in test [2], above 16 µg/mL; in test [3] it was 16 µg/mL (≈ 45.8 µM); in [4], 8 µg/mL (≈ 22.9 µM); in test [5], 16 µg/mL (≈ 45.8 µM); in [6], above 16 µg/mL. For the same compound, the MIC in test [7], in [8] and in [9] was above 16 µg/mL in each case.
